Tests used:
human DAT [1] = target: T1, human DAT (Homo sapiens, UniProt Q01959); test: Efflux; assay type: cell-based; conditions: HEK-293 human DAT, 10 μM drug, with or without 10 μM monensin
human SERT [2] = target: T2, human SERT (Homo sapiens, UniProt P31645); test: Uptake inhibition in HEK-293 cells expressing human SERT; assay type: cell-based
human SERT [3] = target: T2, human SERT; test: Efflux; assay type: cell-based; conditions: HEK-293 human SERT; for [3H]5-HT efflux at SERT: 10 μM drug; for effect of monensin on drug-evoked [3H]5-HT efflux at SERT: 10 μM drug plus 10 μM monensin
In short: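 HEK-293 cells stably expressing YFP-tagged human SERT, seeded at 40,000 cells/well on poly-D-lysine-coated coverslips. Preloaded with 0.3 μM radiolabelled substrate for 20 min at 37 °C, then superfused at 25 °C, 0.7 mL/min, with Krebs Ringer HEPES (pH 7.4). Fractions collected every 2 min. After a 40-min washout baseline, 10 μM test compound was added alone or with 10 μM monensin. Cells were lysed in 1% SDS and counted by scintillation. Analysis: two-way ANOVA with Tukey; n=3, triplicate.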

human SERT [4] = target: T2, human SERT; test: Transporter-mediated ionic currents, whole cell patch clamp, HEK-293 human SERT; assay type: cell-based; conditions: voltage clamped to −60 mV, 300 nM to 300 μM
DAT [5] = target: T3, DAT (Rattus norvegicus, UniProt P23977); test: Release of [3H]MPP+ from rat brain synaptosomes; assay type: biochemical; conditions: 0.1 nM to 10 μM
In short: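 Crude synaptosomes were prepared from rat caudate: homogenized in ice-cold 10% sucrose, spun at 1000 g for 10 min, supernatant kept. They were preloaded for 1 h with 9 nM [3H]MPP+ in Krebs-phosphate buffer; all buffers contained 1 μM reserpine. Test compound was applied at 0.1 nM–10 μM in triplicate. Release was stopped by vacuum filtration and counted by scintillation. EC50 was derived by nonlinear regression; n=3.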

[6] = system: extracellular dopamine and 5-HT in nucleus accumbens; test: In vivo microdialysis in the nucleus accumbens of conscious rats; conditions: rat nucleus accumbens dialysate
In short: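 Male Sprague-Dawley rats (300–400 g) were implanted under ketamine/xylazine with a jugular catheter and a nucleus accumbens guide cannula, then recovered ≥1 week. Probes were perfused with Ringer's at 0.6 μL/min, and 20-min dialysates were assayed for dopamine and 5-HT by HPLC-ECD. After three stable baselines, rats received 1 mg/kg i.v. at time zero, then 3 mg/kg at 60 min; controls received saline 1 mL/kg. Data are % of baseline; N=6–7/group; two-way ANOVA, Bonferroni.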

human DAT [7] = target: T1, human DAT; test: Uptake inhibition in HEK-293 cells expressing human DAT; assay type: cell-based
DAT and SERT = conditions: HEK-293 cells, uptake inhibition; ref Simmler et al. 2013; 2014; cited from earlier work
DAT [8] = target: T3, DAT; test: Uptake inhibition of [3H]dopamine in rat brain synaptosomes; assay type: biochemical; conditions: for DAT/SERT ratio ([DAT IC50]^−1/[SERT IC50]^−1): synaptosome uptake assays, higher value indicates greater DAT-selectivity
SERT [9] = target: T4, SERT (Rattus norvegicus, UniProt P31652); test: Release of [3H]5-HT from rat brain synaptosomes; assay type: biochemical
DAT [10] = conditions: 100 μM drug; ref Dolan et al. (2018); cited from earlier work
motor activity = test: Motor activity and stereotypy; assay type: in vivo, rat; conditions: rats, 1 and 3 mg/kg i.v.; for motor activity (forward locomotion): compared to saline
In short: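 Conscious, tethered male Sprague-Dawley rats were acclimated overnight in photobeam arenas and tracked for forward locomotion and stereotypy during microdialysis. Dosing was i.v. via jugular catheter: 1 mg/kg at time zero, then 3 mg/kg 60 min later; saline controls received 1 mL/kg on the same schedule. Data are % of basal preinjection values; N=6–7/group; two-way ANOVA (treatment × time) with Bonferroni tests against saline.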

human DAT [11] = target: T1, human DAT; test: Transporter-mediated ionic currents, whole cell patch clamp, HEK-293 human DAT; assay type: cell-based; conditions: voltage clamped to −60 mV, 300 nM to 300 μM
In short: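 HEK-293 cells stably expressing human DAT were seeded at low density 24 h before recording. Whole-cell voltage clamp was held at −60 mV, with K-gluconate/EGTA pipette solution (pH 7.2) and NaCl/glucose HEPES bath (pH 7.4). Test compound (300 nM–300 μM) was applied by rapid superfusion. Passive holding currents were subtracted, traces low-pass filtered at 100 Hz, and currents normalised to 10 μM endogenous substrate. One-way ANOVA; n=3.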

SERT [12] = target: T4, SERT; test: Uptake inhibition of [3H]5-HT in rat brain synaptosomes; assay type: biochemical
[13] = 3 mg/kg i.v. given 60 min after 1 mg/kg

T1 sequence (Q01959 whole entry): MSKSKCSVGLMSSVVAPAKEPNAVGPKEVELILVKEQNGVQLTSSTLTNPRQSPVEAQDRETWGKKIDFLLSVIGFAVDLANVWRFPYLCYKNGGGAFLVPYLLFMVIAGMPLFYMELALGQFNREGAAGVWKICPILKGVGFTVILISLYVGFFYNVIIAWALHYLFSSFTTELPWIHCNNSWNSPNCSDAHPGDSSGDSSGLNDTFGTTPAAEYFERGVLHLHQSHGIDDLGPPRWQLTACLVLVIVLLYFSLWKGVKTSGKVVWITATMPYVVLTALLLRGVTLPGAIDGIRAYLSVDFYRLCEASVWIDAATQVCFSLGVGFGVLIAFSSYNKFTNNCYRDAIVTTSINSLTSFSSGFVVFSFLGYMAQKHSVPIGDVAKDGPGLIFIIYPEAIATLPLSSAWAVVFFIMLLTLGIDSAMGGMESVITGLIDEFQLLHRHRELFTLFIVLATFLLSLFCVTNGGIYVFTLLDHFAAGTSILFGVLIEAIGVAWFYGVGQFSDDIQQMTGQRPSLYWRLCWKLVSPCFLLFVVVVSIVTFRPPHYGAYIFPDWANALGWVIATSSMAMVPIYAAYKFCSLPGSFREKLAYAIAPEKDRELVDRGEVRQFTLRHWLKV
T4 sequence (P31652 whole entry): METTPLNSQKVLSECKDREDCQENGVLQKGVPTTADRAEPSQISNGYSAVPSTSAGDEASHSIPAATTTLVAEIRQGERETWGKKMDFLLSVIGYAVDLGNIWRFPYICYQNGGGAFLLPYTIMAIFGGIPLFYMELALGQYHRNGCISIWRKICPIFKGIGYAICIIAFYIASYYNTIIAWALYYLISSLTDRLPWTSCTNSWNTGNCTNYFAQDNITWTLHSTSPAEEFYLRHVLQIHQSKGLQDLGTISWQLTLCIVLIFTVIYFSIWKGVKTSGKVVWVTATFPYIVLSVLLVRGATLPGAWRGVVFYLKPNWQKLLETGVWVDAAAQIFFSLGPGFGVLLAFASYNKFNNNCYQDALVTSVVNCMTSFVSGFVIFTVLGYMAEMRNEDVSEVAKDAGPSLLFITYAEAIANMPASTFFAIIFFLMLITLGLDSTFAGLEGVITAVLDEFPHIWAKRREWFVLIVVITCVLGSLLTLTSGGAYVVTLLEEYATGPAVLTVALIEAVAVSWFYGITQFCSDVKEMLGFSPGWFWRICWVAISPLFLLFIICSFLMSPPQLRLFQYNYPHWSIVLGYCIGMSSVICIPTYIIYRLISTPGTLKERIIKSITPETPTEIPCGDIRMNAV
T2 sequence (P31645 whole entry): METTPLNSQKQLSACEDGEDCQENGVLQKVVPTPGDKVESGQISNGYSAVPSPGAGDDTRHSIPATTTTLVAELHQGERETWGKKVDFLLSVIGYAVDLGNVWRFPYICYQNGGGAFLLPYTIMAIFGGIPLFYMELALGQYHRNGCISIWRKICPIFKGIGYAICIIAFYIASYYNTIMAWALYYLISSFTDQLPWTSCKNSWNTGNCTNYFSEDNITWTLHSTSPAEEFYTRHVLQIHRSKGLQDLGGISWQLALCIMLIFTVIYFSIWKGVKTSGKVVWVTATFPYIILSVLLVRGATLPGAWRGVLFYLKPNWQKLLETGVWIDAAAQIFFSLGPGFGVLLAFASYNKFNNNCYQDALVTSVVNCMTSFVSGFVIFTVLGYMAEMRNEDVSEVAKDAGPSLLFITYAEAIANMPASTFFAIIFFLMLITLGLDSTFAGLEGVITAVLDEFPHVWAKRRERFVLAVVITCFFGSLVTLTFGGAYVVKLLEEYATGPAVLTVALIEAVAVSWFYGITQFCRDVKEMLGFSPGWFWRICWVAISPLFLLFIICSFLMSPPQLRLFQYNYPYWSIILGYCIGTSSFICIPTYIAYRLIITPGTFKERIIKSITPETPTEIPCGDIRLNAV
T3 sequence (P23977 whole entry): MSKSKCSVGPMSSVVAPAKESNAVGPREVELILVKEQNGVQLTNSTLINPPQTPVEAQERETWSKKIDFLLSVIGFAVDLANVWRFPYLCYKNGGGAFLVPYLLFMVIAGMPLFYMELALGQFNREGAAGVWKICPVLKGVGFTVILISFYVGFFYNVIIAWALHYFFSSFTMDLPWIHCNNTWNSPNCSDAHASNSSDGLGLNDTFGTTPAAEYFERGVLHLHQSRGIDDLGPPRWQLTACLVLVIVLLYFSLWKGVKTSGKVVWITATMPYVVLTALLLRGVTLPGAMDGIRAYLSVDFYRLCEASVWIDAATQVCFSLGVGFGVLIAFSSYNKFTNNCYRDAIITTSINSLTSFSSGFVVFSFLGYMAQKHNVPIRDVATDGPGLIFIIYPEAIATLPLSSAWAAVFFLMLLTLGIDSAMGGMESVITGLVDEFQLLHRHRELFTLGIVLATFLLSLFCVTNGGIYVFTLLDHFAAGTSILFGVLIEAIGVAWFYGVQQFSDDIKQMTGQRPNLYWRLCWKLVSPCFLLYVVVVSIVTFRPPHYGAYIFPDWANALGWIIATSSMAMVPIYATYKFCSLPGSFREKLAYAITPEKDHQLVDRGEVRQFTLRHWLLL

Row | SMILES | [3H]MPP+ efflux at DAT (human DAT [1]) | IC50 (human SERT [2]) [µM] | [3H]5-HT efflux at SERT (human SERT [3]) | effect of monensin on drug-evoked [3H]5-HT efflux at SERT (human SERT [3]) | SERT-mediated inward currents (human SERT [4]) | release of [3H]MPP+ at DAT (DAT [5]) | extracellular 5-HT levels increase ([6]; 1 mg/kg i.v.) | extracellular dopamine levels above baseline ([6]; 1 mg/kg i.v.) [fold] | extracellular 5-HT levels increase [6, 13] [fold] | extracellular dopamine levels increase [6, 13] | IC50 (human DAT [7]) [µM] | DAT/SERT ratio (DAT and SERT) | IC50 (DAT [8]) [µM] | DAT/SERT ratio ([DAT IC50]^−1/[SERT IC50]^−1) (DAT [8]) | EC50 (SERT [9]) [µM] | drug-induced current at DAT as fraction of current induced by dopamine (DAT [10]) [%] | motor activity (forward locomotion) (motor activity) | transporter-mediated currents at DAT (human DAT [11]) | IC50 (SERT [12]) [µM] | other results
1 | CCC(NC)C(=O)c1ccc2c(c1)OCO2 (stereo not shown) [butylone, 1-(1,3-Benzodioxol-5-yl)-2-(methylamino)butan-1-one] | neither butylone nor pentylone evoked [^3H]MPP^+ efflux at DAT | 24.4 ± 2 | evoked [^3H]5-HT efflux at SERT | markedly enhanced | dose-related induction of SERT-mediated inward currents | failed to produce efficacious release | 3 fold | 2 | ~7 | about 3.5 fold | 1.44 ± 0.1 | 2.1 | 0.4 ± 0.02 | 3.6 | 0.33 ± 0.04 | < 20 | increased motor activity | no discernable currents | 1.43 ± 0.16 | 
2 | CCCC(NC)C(=O)c1ccc2c(c1)OCO2 (stereo not shown) [pentylone, 1-(1,3-benzodioxol-5-yl)-2-(methylamino)pentan-1-one] | neither butylone nor pentylone evoked [^3H]MPP^+ efflux at DAT | 11.7 ± 0.5 | evoked [^3H]5-HT efflux at SERT | markedly enhanced | dose-related induction of SERT-mediated inward currents | failed to produce efficacious release | no effect | 2 | 3 | about 3.5 fold | 0.31 ± 0.07 | 6.2 | 0.12 ± 0.01 | 11.4 | 1.03 ± 0.18 | < 20 | increased motor activity | no discernable currents | 1.36 ± 0.1 | efficacy of SERT-mediated release (SERT [9]; rat brain synaptosomes, [3H]5-HT release): 48 % of Emax; stereotypy (repetitive movements) (motor activity; post hoc tests vs saline): increased stereotypy

Source: paper PMC6476708 (Psychopharmacology, 2018)
